CaV13 FRET inh = Primary screen for inhibitors of IQ motif and Ca2+-dependent inactivation inhibitor domain binding in CACNA1D, Förster resonance energy transfer in living cells, …; inhibition, % at 12.3 µM; HEK cells, CFP/YFP FRET ICDI-IQ, plate reader, 10 min; percent FRET-ratio fall versus neutral wells; 0.098% of 340,000 active;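 active = mean replicate inhibition of at least 30% and at least 1% of replicates passing that level; inconclusive = only one of the two criteria is met; inactive = neither criterion is met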;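 also: 0% = median of the neutral control wells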
Xi reactivation = activators of inactive X chromosome reactivation, primary screen, imaging, XiGFP fibroblasts, GFP high-content imaging, set 2; XiGFP mouse fibroblasts, % GFP-positive cells imaging, 3 d; cells co-treated with 5-aza-dC sensitizer; scaled so ellipticine positive control = 100%; activation, % at 7.58 µM; 0.055% of 360,000 active;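 active = mean normalized replicate activation at least 10% and every replicate at or above 10%; inconclusive = only one of the two criteria met; inactive = mean below 10% and not all replicates reach 10%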;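 also: 0% = median of on-plate neutral control wells and 100% = ellipticine 6 µM median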
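Material: XiGFP fibroblasts, SV40-immortalized. Buffer or medium: DMEM plus 5-aza-dC sensitizer. Compound: single concentration per compound, delivered by pin transfer. Times: 3 days compound exposure. Controls: ellipticine 6 µM.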
DENV2 CPE = inhibitors of DENV2 cytopathic effect, primary screen, cell-based, plate reader, single concentration; CPE inhibition, % at 9.99 µM; 1.7% of 350,000 active; DENV2-infected cells, cytopathic effect rescue; in the data active = CPE inhibition above about 20%, passing the limit was not always enough; inconclusive = no clear call, values can overlap the other calls; tested in BHK-21 cells;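 also: 0% = median of neutral control wells and 100% = median of positive control wells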
Casp6 inh = human caspase-6 inhibitors, primary screen, biochemical, VEID-R110 fluorescence, single point, set 2; P55212; purified caspase-6, Z-VEID-R110 cleavage fluorescence; inhibition, % at 12.5 µM; 0.53% of 350,000 active; AID 686996, 2013;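 active = mean inhibition across replicates at least about 35%, with every replicate also reaching that limit, limit read from the data; inconclusive = only one of the two criteria met; inactive = neither criterion met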;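 also: 0% = median of neutral control wells and 100% = no fluorescence left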
Target sequence (P55212 24-179 limits assumed): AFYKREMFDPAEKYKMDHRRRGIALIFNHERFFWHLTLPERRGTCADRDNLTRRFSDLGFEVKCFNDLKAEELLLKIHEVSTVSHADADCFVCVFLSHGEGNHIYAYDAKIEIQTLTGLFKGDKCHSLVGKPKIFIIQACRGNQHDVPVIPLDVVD
Target sequence (P55212 194-293 limits assumed): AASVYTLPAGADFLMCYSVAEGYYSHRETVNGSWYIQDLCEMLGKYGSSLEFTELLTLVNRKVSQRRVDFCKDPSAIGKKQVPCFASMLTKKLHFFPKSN
FN deposition inh = inhibitors of fibronectin matrix deposition, primary screen, AH1F cells, Alexa488-fibronectin fluorescence, plate reader; AH1F fibroblasts, overnight; inhibition, % at 12.6 µM; 0.086% of 350,000 active; AID 743247, 2014;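 active = mean inhibition across replicates of 30% or more, regardless of how many single replicates reach that level; inconclusive = mean under 30% yet at least half of replicates reach 30%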;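 also: positive control wells lacked labelled fibronectin entirely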
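Schedule: 1 h cell adhesion before compound, then overnight fibronectin incubation; test system: AH1F fibroblast monolayer depositing Alexa488-labelled fibronectin into matrix; quantity: 10000 AH1F cells per well; probe or stimulus: fluorescent fibronectin at 24 nM final; signal: fluorescence, ex 485 nm, em 525 nm; evaluation: percent inhibition as loss of matrix-bound fibronectin fluorescence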
The depositor's hits bear a star. Only some compounds are listed: those with a hit (about 2% of all), similar ones and a draw of the others.

For COc1ccc(S(=O)(=O)N(C)C[C@H]2OCCCC[C@@H](C)Oc3ccc(NC(=O)Nc4c(C)noc4C)cc3C(=O)N([C@H](C)CO)C[C@@H]2C)cc1 the results were Xi reactivation 0, DENV2 CPE -2, Casp6 inh 1 and FN deposition inh -1.
C[C@@H]1CN([C@@H](C)CO)C(=O)Cc2cc(NC(=O)Cn3cnnn3)ccc2O[C@H]1CN(C)C(=O)Nc1ccc2c(c1)OCO2 was read as Xi reactivation 0, DENV2 CPE -4 and Casp6 inh 2.
Screening CC1(C)c2[nH]c3ccccc3c2C[C@@H]2C(=O)N(Cc3ccc(F)cc3)C(=O)N21 returned CaV13 FRET inh -5, Xi reactivation 0, DENV2 CPE -15, Casp6 inh -1 and FN deposition inh 9.
Screening O=C(C1CCOCC1)N1[C@H](CO)[C@@H](c2ccccc2)C12CN(Cc1cccnc1)C2 returned Xi reactivation 0, DENV2 CPE 97* and Casp6 inh 0.
For CO[C@@H]1CN(C)C(=O)c2cc(NC(=O)C3CC3)ccc2OC[C@H](C)N(Cc2cccc(F)c2)C[C@H]1C the results were Xi reactivation 0, DENV2 CPE 7, Casp6 inh -2 and FN deposition inh 2.
CCC1=C(OC(=O)N(CC)CC)N2C(=O)OC(=NCCOC)[C@]2(Cc2ccccc2)[C@H]2C1=CC[C@H]1C(=O)N(CC)C(=O)[C@H]12 was read as CaV13 FRET inh -8, Xi reactivation 0, DENV2 CPE 21* and FN deposition inh -16.
`COc1ccc([C@H]2/C=C\CN(C(=O)c3ccc(C)cc3)[C@@H](C)C(=O)N2Cc2ccc(F)cc2)cc1` gave CaV13 FRET inh -10, Xi reactivation 0, DENV2 CPE 125*, Casp6 inh 0 and FN deposition inh -3.
Screening NCC[C@@H]1CC[C@@H](NC(=O)C2CCC2)[C@H](CO)O1 returned Xi reactivation 2, DENV2 CPE 4, Casp6 inh -2 and FN deposition inh -11.
For Cc1cc(C)c(C(=O)C(C)OC(=O)C2=COCCO2)cc1C (stereo not drawn) the results were Xi reactivation 0, DENV2 CPE inconclusive and Casp6 inh 58*.
`F[B-](F)(F)c1cnc2ccccc2c1` gave CaV13 FRET inh -2, Xi reactivation inconclusive, DENV2 CPE 26*, Casp6 inh 2 and FN deposition inh 1.
CC(C)NC(=O)N1[C@@H]2CN(C)C[C@H]1C2c1ccc(Br)cc1 (stereo partly drawn) was read as Xi reactivation 0 and FN deposition inh -3.
`CC(=O)NCc1ccc(C(=O)CCl)cc1` gave CaV13 FRET inh -7, Xi reactivation 0, DENV2 CPE 13, Casp6 inh 2 and FN deposition inh -2.
For O=C(NCc1ccccc1)c1cccc2c1C(=O)c1ccc(/C=C/c3ccccc3)cc1S2(=O)=O the results were CaV13 FRET inh -35, Xi reactivation 18*, DENV2 CPE 7 and FN deposition inh -5.
CCCNC(=O)N1C[C@@H](O)COC[C@H]2O[C@@H](CC(=O)N3CCC(Cc4ccccc4)CC3)CC[C@@H]21 was read as Xi reactivation 0, DENV2 CPE -1, Casp6 inh 0 and FN deposition inh -14.
Screening CC=Cc1ccc2n(c1=O)C[C@H]1[C@H](CO)[C@@H](C(=O)N3CCCCC3)N(CC3CC3)[C@@H]21 (mixture of isomers) returned Xi reactivation 0, DENV2 CPE 1 and Casp6 inh 1.
`C[C@@H]1CN([C@@H](C)CO)S(=O)(=O)c2ccc(-c3ccc(C(=O)N(C)C)cc3)cc2O[C@H]1CN(C)C(=O)C1CC1` gave Xi reactivation 0.
`O=C(Nc1cccc(F)c1)N1CC(=O)N2[C@H](CO)[C@H](c3ccc(C#CCC4CCCC4)cc3)[C@@H]2C1` gave Xi reactivation 0, DENV2 CPE 0 and Casp6 inh 0.
Screening Cc1cc2c(NC(=O)CCCC(=O)O)cccc2nn1 returned CaV13 FRET inh -14, Xi reactivation 0, DENV2 CPE 0, Casp6 inh 6 and FN deposition inh -4.
`CNC(=O)C[C@@H]1CC[C@@H]2[C@H](COC[C@H](O)CN2C(=O)c2ccccn2)O1` gave Xi reactivation 0, DENV2 CPE 69*, Casp6 inh -1 and FN deposition inh -10.
